Test results taken from publication PMC11008256 (Cell reports. Physical science, 2024).
Structures can show the parent of a compound that is named as a salt. Ends that are not written are not given here. Peptide text beside a SMILES is read from it.

Key:
K. pneumoniae NTUH K2044 [1] = experiment: Antimicrobial activity, broth microdilution MIC; format: cell-based, Klebsiella pneumoniae; conditions: LB used for MIC testing to determine dosage for skin model
In short: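 Log-phase cells (an overnight LB culture diluted 1:100 in MHB at 37°C) seeded at 1 × 10^6 CFU mL-1 in LB for skin-model dosing, rather than the usual MHB. Peptide and polymyxin B control prepared in BSA buffer and tested at 0.0625–128 µmol L-1. Growth read as OD600; three independent replicates.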

K. pneumoniae NTUH K2044 [2] = experiment: Skin abscess mouse model; format: in vivo, female CD-1 mice; conditions: single topical dose at MIC, monitored 4 days, n = 6
[3] = Peptide:polysaccharide aggregation assay; design: species or system Klebsiella pneumoniae; conditions: 100 μmol L^−1 peptide, 300 μg mL^−1 polysaccharide
In short: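 Polysaccharide hot-phenol-extracted from an overnight LB culture (60 min, 68°C; chloroform; ethanol precipitation) and quantified by uronic acid assay. Mixed with peptide in 10 mM potassium phosphate, then immediately spun 15,600 rpm for 15 min. Pellets resuspended in water, run on 4–8% bis-tris SDS-PAGE beside 2 µg purified polysaccharide, and Alcian blue-stained. Band density measured with the no-peptide control subtracted as background. Triplicate; ±SEM.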

[4] = test system: pre-formed biofilms of K. pneumoniae NTUH K2044; experiment: Biofilm eradication; format: cell-based, Klebsiella pneumoniae; conditions: 60 μmol L^−1, 24 h
In short: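 Overnight NTUH K2044 culture diluted to OD600 0.5 in TSB + 0.5% glucose. Biofilms grown 24 h at 37°C static in 35 mm dishes. Peptide diluted in BSA buffer (0.2% BSA, 0.01% acetic acid) plus MHB; untreated control received buffer plus MHB. Treatment 24 h at 37°C static. Dispersed cells and PBS-washed (×3), PBS-resuspended biofilm plated for CFU mL-1. ±SEM; one-way ANOVA with Dunnett versus untreated.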

[5] = test system: K. pneumoniae NTUH K2044 biofilm matrix polysaccharides; experiment: Confocal microscopy imaging of biofilm polysaccharide matrix; format: cell-based, Klebsiella pneumoniae
Human red blood cells = experiment: Hemolytic activity assay; format: cell-based; conditions: 1 to 128 μmol L^−1, 4 h room temperature, absorbance 405 nm

Compound	MIC used as dose for skin model (K. pneumoniae NTUH K2044 [1]) [µM]	mouse weight changes, skin damage (proxy of toxicity) (K. pneumoniae NTUH K2044 [2])	aggregation with extracellular polysaccharides (in words) [3]	biofilm and dispersed CFU mL^−1 [4]	effect on biofilm polysaccharide matrix (confocal) ([5]; 15 μmol L^−1, 24 h, concanavalin A Texas red stain)	effect on biofilm polysaccharide matrix (confocal) ([5]; 60 μmol L^−1, 24 h)	hemolysis (Human red blood cells)
CC[C@H](C)CCCCC(=O)N[C@@H](CCN)C(=O)N[C@H](C(=O)N[C@@H](CCN)C(=O)N[C@H]1CCNC(=O)[C@H]([C@@H](C)O)NC(=O)[C@H](CCN)NC(=O)[C@H](CCN)NC(=O)[C@H](CC(C)C)NC(=O)[C@@H](Cc2ccccc2)NC(=O)[C@H](CCN)NC1=O)[C@@H](C)O [polymyxin B, polymyxin B sulfate, reference compound] (HELM PEPTIDE1{[CC[C@H](C)CCCCC(=O)[*:2]].[Dab].T.[Dab].[Dab].[Dab].[dF].L.[Dab].[Dab].T}$PEPTIDE1,PEPTIDE1,5:R3-11:R2$$$V2.0; N-terminus assumed; bridges inferred)	1	No variations in weight, damage to the skin tissue, or other harmful consequences					
PRPIPRPLPFPRPGPRPIPRPLPFPRPGPRPIPRP [Bac7 (24–59)]			highest aggregation potential	did not significantly change	drop in overall height (30 μm) and moderate change in the polysaccharide matrix	polysaccharide matrix loss from the upper layers of the biofilm	
RRIRPRPPRLPRPRPRPLPFPRPGPRPIPRPLPFP [Bac7 (1–35)]	2	No variations in weight, damage to the skin tissue, or other harmful consequences					limited ability to lyse red blood cells
